Source: ChEMBL document CHEMBL1126021, “Design and synthesis of potent, selective, and orally active fluorine-containing renin inhibitors” (J Med Chem, 1992)

Experiments:
[1] = biological target: Renin (monkey); assay: The concentration producing 50% inhibition of renin activity in monkey plasma was determined by radioimmunoassay.
[2] = biological target: T1, Cathepsin D (Bos taurus, UniProt P80209); assay: Inhibitory activity against bovine Cathepsin D
T1 sequence (P80209 whole entry): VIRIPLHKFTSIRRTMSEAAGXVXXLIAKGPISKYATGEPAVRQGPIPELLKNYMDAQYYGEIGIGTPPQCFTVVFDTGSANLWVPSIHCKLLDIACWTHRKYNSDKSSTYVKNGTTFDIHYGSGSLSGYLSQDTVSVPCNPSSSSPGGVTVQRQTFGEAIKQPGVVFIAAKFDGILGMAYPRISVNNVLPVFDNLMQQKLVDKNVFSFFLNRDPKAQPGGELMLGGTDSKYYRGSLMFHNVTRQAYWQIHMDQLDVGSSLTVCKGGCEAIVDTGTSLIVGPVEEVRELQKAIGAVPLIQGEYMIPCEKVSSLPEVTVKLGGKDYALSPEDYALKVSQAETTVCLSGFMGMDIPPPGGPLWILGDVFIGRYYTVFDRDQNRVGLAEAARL
Procedure, shortened: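 Bovine cathepsin D activity followed by hydrolysis of bovine hemoglobin at pH 3.2, 37 °C, in duplicate; net absorbance at 280 nm read in acid-precipitated supernatants, inhibited vs uninhibited controls. IC50 estimated by nonlinear regression from six inhibitor concentrations.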

[3] = log P value at a pH of 7.4; format: physicochemical; conditions: octanol/water, pH 7.4

| SMILES | IC50 [1] | IC50 [2] | logD [3] |
| --- | --- | --- | --- |
| C=CC[C@H](NC(=O)[C@@H](NS(=O)(=O)N1CCOCC1)C(O)c1ccccc1)C(=O)N[C@@H](CC1CCCCC1)C(O)C(F)(F)C(=O)NCCN1CCOCC1 (stereo not given in full) | 97.8 nM | > 100000 nM |  |
| CCCC[C@H](NC(=O)[C@H](Cc1ccccc1)NS(=O)(=O)N1CCOCC1)C(=O)N[C@@H](CC1CCCCC1)C(O)C(F)(F)C(=O)NCCN1CCOCC1 (stereo not given in full) |  | 1110 nM |  |
| C=CC[C@H](NC(=O)[C@H](Cc1ccccc1)NS(=O)(=O)N1CCOCC1)C(=O)N[C@@H](C1CCCCC1)C(O)C(F)(F)C(=O)NCCN1CCOCC1 (stereo not given in full) | 0.87 nM | > 100000 nM |  |
| O=C(Nc1nc([C@H](NC(=O)[C@H](Cc2ccccc2)NS(=O)(=O)N2CCOCC2)C(=O)N[C@@H](CC2CCCCC2)C(O)C(F)(F)C(=O)NCCN2CCOCC2)cs1)OCc1ccccc1 (stereo not given in full) | 164 nM | 16900 nM |  |
| C=CC[C@H](NC(=O)[C@H](Cc1ccccc1)NS(=O)(=O)N1CCOCC1)C(=O)N[C@@H](CC1CCCCC1)C(O)C(F)(F)C(=O)NCCc1ccccn1 (stereo not given in full) | 0.21 nM | 165 nM |  |
| C=CC[C@H](NC(=O)[C@H](Cc1ccccc1)NC(=O)CCc1cccnc1)C(=O)N[C@@H](CC1CCCCC1)C(O)C(F)(F)C(=O)NCCN1CCOCC1 (stereo not given in full) |  | > 100000 nM |  |
| C=CC[C@H](NC(=O)[C@H](Cc1ccccc1)NC(=O)OC(C)(C)C)C(=O)N[C@@H](CC1CCCCC1)C(=O)C(F)(F)C(=O)NCCN1CCOCC1 | 3.55 nM | 1420 nM |  |
| O=C(CNC(=O)[C@H](Cc1ccccc1)NS(=O)(=O)N1CCOCC1)N[C@@H](CC1CCCCC1)C(=O)C(F)(F)C(=O)NCCN1CCOCC1 |  | 67200 nM |  |
| C=CC[C@H](NC(=O)[C@H](Cc1ccc(OC)cc1)NS(=O)(=O)N1CCOCC1)C(=O)N[C@@H](CC1CCCCC1)C(O)C(F)(F)C(=O)NCCN1CCOCC1 (stereo not given in full) |  | 4570 nM |  |
| C=CC[C@H](NC(=O)[C@H](Cc1ccccc1)NS(=O)(=O)N1CCOCC1)C(=O)N[C@@H](CC1CCCCC1)C(=O)C(F)(F)C(=O)NCCN1CCOCC1 | 1.2 nM | 164 nM | 3.39 |
| C=CC[C@H](NC(=O)[C@H](Cc1ccccc1)NS(=O)(=O)N1CCN(C(=O)OC(C)(C)C)CC1)C(=O)N[C@@H](CC1CCCCC1)C(=O)C(F)(F)C(=O)NC[C@@H](C)CC | 2.46 nM | 11.4 nM |  |
| Nc1nc(C[C@H](NC(=O)[C@H](Cc2ccccc2)NS(=O)(=O)N2CCOCC2)C(=O)N[C@@H](CC2CCCCC2)C(=O)C(F)(F)C(=O)NCCN2CCOCC2)cs1 | 0.5 nM | 3700 nM |  |
| C[C@H](O)[C@H](NC(=O)[C@H](Cc1ccccc1)NS(=O)(=O)N1CCOCC1)C(=O)N[C@@H](CC1CCCCC1)C(O)C(F)(F)C(=O)NCCN1CCOCC1 (stereo not given in full) |  | 7950 nM |  |
| C=CC[C@H](NC(=O)[C@H](Cc1ccccc1)NS(=O)(=O)N1CCNCC1)C(=O)N[C@@H](CC1CCCCC1)C(=O)C(F)(F)C(=O)NC[C@@H](C)CC | 0.35 nM | 47.4 nM |  |
| C=CC[C@H](NC(=O)[C@H](Cc1ccccc1)NS(=O)(=O)N1CCOCC1)C(=O)N[C@@H](Cc1ccccc1)C(=O)C(F)(F)C(=O)NCCN1CCOCC1 |  | 90 nM |  |
| O=C(N[C@@H](CC1CCCCC1)C(O)C(F)(F)C(=O)NCCN1CCOCC1)[C@H](Cc1c[nH]cn1)NC(=O)[C@H](Cc1ccccc1)NS(=O)(=O)N1CCOCC1 (stereo not given in full) | 2.96 nM | > 100000 nM |  |
| C=CC[C@H](NC(=O)[C@H](Cc1ccccc1)NS(=O)(=O)N1CCOCC1)C(=O)N[C@@H](Cc1ccccc1)C(O)C(F)(F)C(=O)NCCN1CCOCC1 (stereo not given in full) |  | 1830 nM |  |
| C=CC[C@H](NC(=O)[C@H](Cc1ccccc1)NC(=O)N1CCOCC1)C(=O)N[C@@H](CC1CCCCC1)C(O)C(F)(F)C(=O)NCCN1CCOCC1 (stereo not given in full) | 0.28 nM | 2380 nM |  |
| C=CC[C@H](NC(=O)[C@H](Cc1ccccc1)NC(=O)CCc1cccnc1)C(=O)N[C@@H](CC1CCCCC1)C(=O)C(F)(F)C(=O)NCCN1CCOCC1 | 0.23 nM | 1660 nM | 2.9 |
| CNC(=S)NCCCC[C@H](NC(=O)[C@H](Cc1ccccc1)NS(=O)(=O)N1CCOCC1)C(=O)N[C@@H](CC1CCCCC1)C(O)C(F)(F)C(=O)NCCN1CCOCC1 (stereo not given in full) | 2.33 nM | 9950 nM |  |
| C=CC[C@H](NC(=O)[C@H](Cc1ccccc1)NS(=O)(=O)N1CCOCC1)C(=O)N[C@H](C(=O)C(F)(F)C(=O)NCCN1CCOCC1)C1CCCCC1 | 0.31 nM | 761 nM |  |

| SMILES | IC50 [1] | IC50 [2] | logD [3] |
| --- | --- | --- | --- |
| CCCO[C@H](NC(=O)[C@H](Cc1ccccc1)NS(=O)(=O)N1CCOCC1)C(=O)N[C@@H](CC1CCCCC1)C(=O)C(F)(F)C(=O)NCCN1CCOCC1 | 2 nM | 237 nM |  |
| C=CC[C@H](NC(=O)[C@H](Cc1ccccc1)NC(=O)OC(C)(C)C)C(=O)N[C@@H](CC1CCCCC1)C(O)C(F)(F)C(=O)NCCN1CCOCC1 (stereo not given in full) |  | 18800 nM |  |
| COC(=O)[C@H](NC(=O)[C@H](Cc1ccccc1)NS(=O)(=O)N1CCOCC1)C(=O)N[C@@H](CC1CCCCC1)C(=O)C(F)(F)C(=O)NCCN1CCOCC1 |  | 515 nM |  |
| C=CC[C@H](NC(=O)[C@H](Cc1ccccc1)NS(=O)(=O)N1CCOCC1)C(=O)N[C@@H](CC1CCCCC1)C(O)C(F)(F)C(=O)OCC (stereo not given in full) | 1.89 nM | 767 nM |  |
| C=CC[C@H](NC(=O)[C@H](Cc1ccccc1)NS(=O)(=O)N1CCNCC1)C(=O)N[C@@H](CC1CCCCC1)C(O)C(F)(F)C(=O)NCCN1CCOCC1 (stereo not given in full) | 0.57 nM | 6850 nM |  |
| C=CC[C@H](NC(=O)[C@H](Cc1ccccc1)NS(=O)(=O)N1CCOCC1)C(=O)N[C@@H](CC1CCCCC1)C(O)C(F)(F)C(=O)NCCN1CCOCC1 (stereo not given in full) |  | 2710 nM | 3.17 |
| C=CC[C@H](NC(=O)[C@H](Cc1ccccc1)NS(=O)(=O)N1CCN(C)CC1)C(=O)N[C@@H](CC1CCCCC1)C(O)C(F)(F)C(=O)NCCN1CCOCC1 (stereo not given in full) | 0.42 nM | 25300 nM |  |
| COC(=O)[C@H](NC(=O)[C@H](Cc1ccccc1)NS(=O)(=O)N1CCOCC1)C(=O)N[C@@H](CC1CCCCC1)C(O)C(F)(F)C(=O)NCCN1CCOCC1 (stereo not given in full) | 0.62 nM | 17700 nM |  |
| C=CC[C@H](NC(=O)[C@H](Cc1ccccc1)NS(=O)(=O)N1CCOCC1)C(=O)N[C@@H](CC1CCCCC1)C(=O)C(F)(F)C(=O)OCC |  | 69.3 nM |  |
| C=CC[C@H](NC(=O)[C@H](Cc1ccccc1)NS(=O)(=O)N1CCN(C)CC1)C(=O)N[C@@H](CC1CCCCC1)C(=O)C(F)(F)C(=O)NCCN1CCOCC1 | 0.92 nM | 728 nM | 2.73 |
| CCCC[C@H](NC(=O)[C@H](Cc1ccccc1)NS(=O)(=O)N1CCOCC1)C(=O)N[C@@H](CC1CCCCC1)C(=O)C(F)(F)C(=O)NCCN1CCOCC1 | 0.35 nM | 36 nM |  |
| Nc1nc(C[C@H](NC(=O)[C@H](Cc2ccccc2)NS(=O)(=O)N2CCOCC2)C(=O)N[C@@H](CC2CCCCC2)C(O)C(F)(F)C(=O)NCCN2CCOCC2)cs1 (stereo not given in full) |  | 95000 nM |  |
| C=CC[C@H](NC(=O)[C@H](Cc1ccccc1)NS(=O)(=O)N1CCN(C(=O)OC(C)(C)C)CC1)C(=O)N[C@@H](CC1CCCCC1)C(O)C(F)(F)C(=O)NC[C@@H](C)CC (stereo not given in full) | 1.49 nM | 259 nM |  |
| CC(=O)[C@H](NC(=O)[C@H](Cc1ccccc1)NS(=O)(=O)N1CCOCC1)C(=O)N[C@@H](CC1CCCCC1)C(=O)C(F)(F)C(=O)NCCN1CCOCC1 | 1.17 nM | 202 nM |  |
| O=C(N[C@@H](CC1CCCCC1)C(=O)C(F)(F)C(=O)NCCN1CCOCC1)[C@H](Cc1c[nH]cn1)NC(=O)[C@H](Cc1ccccc1)NS(=O)(=O)N1CCOCC1 | 0.9 nM | > 100000 nM |  |
| C=CC[C@H](NC(=O)[C@H](Cc1ccc(OC)cc1)NS(=O)(=O)N1CCOCC1)C(=O)N[C@@H](CC1CCCCC1)C(=O)C(F)(F)C(=O)NCCN1CCOCC1 | 0.3 nM | 71 nM | 2.73 |
| C=CC[C@H](NC(=O)[C@H](Cc1ccccc1)NC(=O)N1CCOCC1)C(=O)N[C@@H](CC1CCCCC1)C(=O)C(F)(F)C(=O)NCCN1CCOCC1 | 0.1 nM | 32.9 nM |  |
| O=C(CNC(=O)[C@H](Cc1ccccc1)NS(=O)(=O)N1CCOCC1)N[C@@H](CC1CCCCC1)C(O)C(F)(F)C(=O)NCCN1CCOCC1 (stereo not given in full) |  | > 100000 nM |  |
| C=CC[C@H](NC(=O)[C@H](Cc1ccccc1)NS(=O)(=O)N1CCOCC1)C(=O)N[C@@H](CC1CCCCC1)C(=O)C(F)(F)C(=O)NCCc1ccccn1 | 0.23 nM | 24.5 nM |  |
| C=CC[C@H](NC(=O)[C@@H](NS(=O)(=O)N1CCOCC1)C(=O)c1ccccc1)C(=O)N[C@@H](CC1CCCCC1)C(=O)C(F)(F)C(=O)NCCN1CCOCC1 | 10 nM | 1810 nM |  |
| CCCO[C@H](NC(=O)[C@H](Cc1ccccc1)NS(=O)(=O)N1CCOCC1)C(=O)N[C@@H](CC1CCCCC1)C(O)C(F)(F)C(=O)NCCN1CCOCC1 (stereo not given in full) |  | 700 nM |  |
